Data from ChEMBL document CHEMBL4513216, “Probing the Open Global Health Chemical Diversity Library for Multistage-Active Starting Points for Next-Generation Antimalarials” (ACS Infect Dis, 2020).

Experiment: Toxicity liver stage against HepG2, at 10uM
Type: cell-based
Design: test concentration 10 uM, cell line HepG2-A16-CD81EGFP
Conditions: human, HepG2-A16-CD81EGFP cells; read-out: INHIBITION
Procedure, shortened: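 Uninfected HepG2-A16-CD81EGFP cells, 3 × 10^3 per well, 1536-well, plated on prespotted compound at 10 μM final, parasite-free screening media added to match infected plates; puromycin 10 μM positive, DMSO 0.5% negative; run in parallel with 48 h PbLuc assay at 37 °C, 5% CO2; viability by CellTiter-Glo luminescence, normalized to controls.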

Structure (SMILES) | cytotoxicity at 10 µM [%]
CCN(CC)CCCNCC1CCOC(C)(C)C1 (stereo unspecified) | -6.01
Nc1nnc(SCC(=O)c2cc3c(cc2Cl)NC(=O)C3)s1 | -0.139
CC1=Nc2c(c(=O)[nH]n2C(C)C)C(c2ccc3c(c2)OCCO3)S1 (stereo unspecified) | -1.01
Cc1c(Cl)cccc1S(=O)(=O)N1CCC2(CC1)OCCS2 | 4.19
COCCn1cnc(-c2cc(C(=O)NC(C)C)c3ccccn23)c1 | -1.03
CN(C)C(=O)c1nnc2ccc(N3CCOCC3)cc2n1 | 6.47
CCOC(=O)C1CCN(C(=O)c2cc(OCC)c3ccoc3c2)CC1 | 34.4
O=C(c1ccc(-c2ccc(O)nc2)s1)N1CCCCCC1 | 4.51
O=C(CN1CCC(c2cc(=O)n3c(n2)CCCCC3)CC1)N1CCCC1 | 4.62
Fc1ccccc1OCCc1cc(C2CCNC2)n[nH]1 (stereo unspecified) | -26.8
CN1CCC(Cc2cc(Nc3ccccn3)ncn2)CC1 | -23.4
COc1cc(CN2CC[C@H](NC(C)=O)[C@@H](O)CC2)ccc1F | -9.19
Cc1csc(Nc2nccnc2C2CCCN2CC(N)=O)n1 (stereo unspecified) | -20.8
O=C(O)c1ccccc1-c1ccc(CN2CC(O)C2)cc1 | -0.363
CCc1ccsc1CNC(=O)CNC(=O)C(C)(C)C | -4.08
CC(NC1(CNS(=O)(=O)N(C)C)CCCC1)c1ccccc1 (stereo unspecified) | -5.01
COc1cccc(COC(C)C(=O)NC2CCN(CC(N)=O)CC2)c1 (stereo unspecified) | 0.234
N#CC1COCCN1C(=O)c1ccc2[nH]cnc2c1 (stereo unspecified) | -2.87
CS(=O)(=O)N1CCC(CNc2cc(Cl)ccc2C#N)CC1 | 14.9
CS(=O)(=O)NC1CCN(C(=O)c2cc3ccccc3s2)C1 (stereo unspecified) | 6.65
Cc1cc(NCCNc2ccc(C#N)cn2)nc(C)n1 | 4.42
CCCN1Cc2ccccc2CC1C(=O)NC (stereo unspecified) | -5.74
CCC(C)(CNC(=O)c1ccon1)NC(=O)c1ccon1 (stereo unspecified) | -0.903

Structure (SMILES) | cytotoxicity at 10 µM [%]
NC(=O)CC1CCCCN1C(=O)c1ccc2cc[nH]c2c1 (stereo unspecified) | -4.02
COc1ccccc1C(C)(C)NCc1ccc(C)o1 | -0.121
Cn1cc(CNCCC(=O)NCc2ccccc2)c(-c2cccnc2)n1 | -2.19
Cn1cc(C2CCCN2C(=O)CCn2c(=O)oc3ccccc32)cn1 (stereo unspecified) | 4.91
COCCNC(=O)N1CCCC(COc2ccccc2)C1 (stereo unspecified) | 0.186
CN(CCN1CCOC1=O)CC(=O)Nc1ccc(Cl)c(C(F)(F)F)c1 | -46.5
Cc1noc([C@H]2C[C@H]3CN(C(=O)Cc4ccsc4)CC[C@H]3O2)n1 | -1.68
COCCN1C[C@H]2[C@@H](C1)N(C(=O)CCc1ccccc1)CC[C@H]2OC | 4.78
CCOCCn1c(=O)[nH]c2cc(C(=O)N(C)Cc3nc(C)c[nH]3)ccc21 | 6.09
CCN(Cc1nc(C)no1)C(=O)C1CC(=O)N(Cc2ccccn2)C1 (stereo unspecified) | 4.78
Cc1ccc2nc(C(=O)N3CCC(CCn4cccn4)CC3)cn2c1 | -18.3
Cc1noc(C)c1CCC(=O)N1CCOCC1CC(=O)N1CCCC1 (stereo unspecified) | 0.282
C[C@@H]1CN(c2nc3c(cc2C(N)=O)CCC3)C[C@]1(C)O | -0.112
CCN1CC(C(=O)N(C)Cc2cc3cc(F)ccc3[nH]2)CC1=O (stereo unspecified) | 0.782
COCc1cc(CNC(=O)c2c(C)cc(C)[nH]c2=O)n[nH]1 | -4.69
CCCc1nc(CN(CC)C(=O)c2onc3ccccc23)no1 | 9.67
O=C(Nc1ccc2c(c1)OCCO2)N1CCCN(Cc2cccs2)CC1 | 3.45
CS(=O)(=O)CCC(=O)Nc1cc(F)ccc1OCC1CCCO1 (stereo unspecified) | 3.41
CCc1ccc(C(=O)NCc2cccc(S(=O)(=O)NC)c2)o1 | -2.31
O=C(NCCn1ccnc1)NCC(c1ccco1)N1CCCC1 (stereo unspecified) | 2.01
CS(=O)(=O)N1CCOC2(CCCN(c3cnccn3)C2)C1 (stereo unspecified) | -3.23
Cc1nc(COCc2nc3c(o2)CN(C(=O)c2ccc[nH]2)C3)cs1 | 0.657
CCN(C)c1ncnc2c1CCN(Cc1ccsc1)CC2 | 1.69
